Measurements from different studies.
Lines come from different studies, so protocols differ.
Target: Mitogen-activated protein kinase kinase kinase 2 (MAP3K2, Homo sapiens, UniProt Q9Y2U5)
Sequence (Q9Y2U5 1-619, as in one of the studies): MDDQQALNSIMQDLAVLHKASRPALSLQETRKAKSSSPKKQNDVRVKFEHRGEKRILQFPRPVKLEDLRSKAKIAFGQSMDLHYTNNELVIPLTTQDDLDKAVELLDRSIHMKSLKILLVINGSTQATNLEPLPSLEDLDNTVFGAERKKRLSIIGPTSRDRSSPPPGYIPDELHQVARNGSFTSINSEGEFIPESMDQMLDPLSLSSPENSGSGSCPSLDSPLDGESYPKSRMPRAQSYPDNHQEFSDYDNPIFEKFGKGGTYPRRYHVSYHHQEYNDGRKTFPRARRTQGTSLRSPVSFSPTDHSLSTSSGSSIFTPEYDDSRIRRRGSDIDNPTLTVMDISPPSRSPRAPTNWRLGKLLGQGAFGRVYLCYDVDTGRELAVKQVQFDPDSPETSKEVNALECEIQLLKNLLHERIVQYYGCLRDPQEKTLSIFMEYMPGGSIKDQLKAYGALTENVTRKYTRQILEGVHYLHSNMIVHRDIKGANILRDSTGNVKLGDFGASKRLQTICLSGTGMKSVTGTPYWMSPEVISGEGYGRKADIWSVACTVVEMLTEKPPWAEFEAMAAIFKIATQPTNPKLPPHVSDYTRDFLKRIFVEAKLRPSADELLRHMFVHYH

Compound | read-out | action | method | cell line | tested at | quantity | result
Cc1cc(C)c(-n2ccn3nc(-c4cccnc4)cc23)cc1NC(=O)c1cc(C#N)cc(S(F)(F)(F)(F)F)c1 | cell-free assay |  | competition with immobilised ligand |  | 0.1 µM | remaining binding | 86.4%
CCOc1cc(-c2nncn2C)ccc1Nc1ncc2cc(C)nc(NCC(C)(C)C)c2n1 | cell-free assay |  | TR-FRET |  | 1 µM | inhibition | ≤ 15%
COc1cc2c(Nc3ccc(Br)cc3F)ncnc2cc1OCC1CCN(C)CC1 | cell-free assay |  |  |  | 0.5 µM | remaining signal | 108%
O=C(NCc1ncc(C(F)(F)F)cc1Cl)c1ccc2c(c1)C1(CCS(=O)(=O)CC1)[C@H](C1CC1)N2S(=O)(=O)c1ccc(F)cc1 | cell-free assay |  | competition with immobilised ligand |  | 1 µM | remaining binding | 66%
O=C(Nc1cnn(-c2csc(C(=O)NC3COC3)c2)c1)Nc1ccccc1Cl | enzyme activity | inhibitor |  |  | 5 µM | remaining activity | 110%
CCN1CCN(Cc2ccc(NC(=O)c3ccc(C)c(Oc4ccnc5[nH]ccc45)c3)cc2C(F)(F)F)CC1 | target engagement in cells | inhibitor | chemoproteomics | Huh-7 | 1 µM | inhibition | -39%
O=C(Nc1cnn(-c2csc(C(=O)NC3COC3)c2)c1)Nc1c(F)cccc1Cl | enzyme activity | inhibitor |  |  | 5 µM | remaining activity | 80.1%
Nc1ncnc2occ(-c3ccc(NC(=O)Nc4cc(C(F)(F)F)ccc4F)cc3)c12 | cell-free assay | inhibitor |  |  | 20 µM | remaining signal | 1.4%
CS(=O)(=O)N1CCCC(NC(=O)[C@H](CCC2CCCCC2)NC(=O)c2ccc(CNc3ncnc4c3nnn4-c3ccccc3)cc2)C1 (some centres unmarked) | cell-free assay |  | competition with immobilised ligand |  | 0.1 µM | remaining binding | 100%
CC(C)(C)c1nc2c(s1)c1nc(N)ncc1c1ccc(NS(=O)(=O)c3c(F)cccc3F)c(F)c12 | enzyme activity | inhibitor | radiometric |  | 1 µM | remaining activity | 83%
CN1CC(Oc2cnc(C#N)cc2-c2ccn3nc(NC(=O)C4CC4)cc3c2)C1 | enzyme activity | inhibitor |  |  | 1 µM | inhibition | 0%
O=C1NC(=O)c2cc(Nc3ccc(F)cc3)c(Nc3ccc(F)cc3)cc21 | cell-free assay |  |  |  | 0.5 µM | remaining signal | 94.8%
CN(C)C(=O)Cn1cc(-c2nc([C@@](C)(c3ccc(-c4cnc(N)nc4)cc3)C3CC3)no2)cn1 | cell-free assay |  | competition with immobilised ligand |  | 1 µM | remaining binding | 94%
CC(C)(O)[C@H]1CC[C@H](Nc2ccc3ncc(-c4cccc(C(F)(F)F)c4)n3n2)CC1 | enzyme activity | inhibitor |  |  | 1 µM | remaining activity | 95.8%
